Molecules are shown by their SMILES.

For this assay, the system named is Mus musculus. The experiment in a line: Antidepressant activity in Swiss albino mouse assessed as reduction of immobility duration at 30 mg/kg, ip administered 3 times for 24 hrs measured after 1 hr last post dose by tail suspension test. The note with it: route intraperitoneal. The arrangement: scale not given: the % may be the effect or the level left. Format: functional. In short, it runs like this: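 Adult male Swiss albino mice (22 ± 2 g), housed with controlled humidity, temperature and day-night cycle. Compound in DMSO given ip at 30 mg/kg at t = 0, 18 and 24 h; vehicle controls got DMSO ip at 5 mL/kg. Tail suspension run 1 h after the final dose, immobility scored over 6 min. %DID = [(A − B)/A] × 100 against control; n = 6, mean ± SEM, one-way ANOVA with Dunnett's test.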
`COc1ccc(NC(=O)CSc2nnc3c(n2)[nH]c2ccccc23)cc1`: the Activity worked out at 20.82%.
`O=C(CSc1nnc2c(n1)[nH]c1ccccc12)Nc1ccc(Br)cc1`: the Activity worked out at 67.59%.
As to `O=C(CSc1nnc2c(n1)[nH]c1ccccc12)NCc1ccccc1`, the Activity is recorded as 56.75%.
Take `COc1ccccc1NC(=O)CSc1nnc2c(n1)[nH]c1ccccc12`: the Activity was 24.3%.
Next, `O=C(CSc1nnc2c(n1)[nH]c1ccccc12)Nc1cccc(Br)c1`: 66.57%; `O=C(CSc1nnc2c(n1)[nH]c1ccccc12)Nc1ccccc1`: 70.62%.
As to `Cc1ccccc1NC(=O)CSc1nnc2c(n1)[nH]c1ccccc12`, the Activity is recorded as 20.87%.
For the compound `O=C(CSc1nnc2c(n1)[nH]c1ccccc12)Nc1ccccc1Cl`, the Activity is listed as 51.89%.
For the compound `O=C(CSc1nnc2c(n1)[nH]c1ccccc12)Nc1ccccc1Br`, the Activity turned out to be 42.84%.
Next, `O=C(CSc1nnc2c(n1)[nH]c1ccccc12)Nc1ccccc1[N+](=O)[O-]`: 42.66%; `Cc1cccc(NC(=O)CSc2nnc3c(n2)[nH]c2ccccc23)c1`: 26.29%.
With `COc1cccc(NC(=O)CSc2nnc3c(n2)[nH]c2ccccc23)c1` the figure was 31.08%; with `O=C(CSc1nnc2c(n1)[nH]c1ccccc12)Nc1cccc(Cl)c1`, 57.15%; with `O=C(CSc1nnc2c(n1)[nH]c1ccccc12)Nc1cccc([N+](=O)[O-])c1`, 58.75%.
In the case of `O=C(CSc1nnc2c(n1)[nH]c1ccccc12)Nc1ccc(Cl)cc1`, the Activity was 68.33%.
With `Cc1ccc(NC(=O)CSc2n[nH]c3c4ccccc4nc-3n2)cc1` the figure was 30.57%; with `O=C(CSc1n[nH]c2c3ccccc3nc-2n1)NC1CCCCC1`, 47.51%; with `O=C(CSc1nnc2c(n1)[nH]c1ccccc12)Nc1ccc([N+](=O)[O-])cc1`, 62.35%.
Next, `CNCCC(Oc1ccc(C(F)(F)F)cc1)c1ccccc1` (stereo unspecified) [FLUOXETINE]: 69.48%.
As to `CN(C)CCCN1c2ccccc2CCc2ccccc21` [IMIPRAMINE], the Activity came out at 60.58%.
Take `O=C(NCCN1CCOCC1)c1ccc(Cl)cc1` [MOCLOBEMIDE]: the Activity was 68.16%.

The values are drawn from ChEMBL document CHEMBL1208706, “Synthesis, antidepressant evaluation and QSAR studies of novel 2-(5H-[1,2,4]triazino[5,6-b]indol-3-ylthio)-N-(substituted phenyl)acetamides” (2010).
